The source of these data is the array DNA melting data of Ke et al. (doi:10.1101/2024.01.08.574731).

Data set [1] in a line: melting temperature; fluorescence melt of hairpins on a sequencing array, two-state fit, raised by 9.35 °C to match UV melts. The settings on record: sodium 0.088 M. A digest of the protocol:
(§1)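 To match UV melts, fitted temperatures were raised by 9.35 °C. These fits were bootstrapped two-state models that gave melting temperature and folding enthalpy, combined by inverse variance over four replicates. The input was normalised Cy3 fluorescence of library hairpins with annealed Cy3 and quencher oligos on a sequenced MiSeq flow cell, imaged in 50 mM Na-HEPES pH 8.0, 25 mM NaCl in 2.5 °C steps up to 60 °C.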

Data set [2] in a line: folding enthalpy; higher = less favourable; fluorescence melt of hairpins on a sequencing array, two-state fit. The settings on record: sodium 0.088 M. A digest of the protocol:
as §1

As for GCGCGGCGAAAGCCTCGC (((.(((....))).))), the Tm in data set [1] came out at 66.7 °C. The folding enthalpy in data set [2] is -26.2 kcal/mol.
With GCGCGTCGAAAGACACGC (((.(((....))).))), in data set [1], the Tm was determined as 62.9 °C. Further, the folding enthalpy in data set [2] was -45.5 kcal/mol.
The matching figures for GCGCGTGGAAACACGCAC (.(((((....))))).): 54.7 °C and -9.64 kcal/mol.
The matching figures for GCGCTAGGAAACCAGCGC (((((.(....).))))): 57.3 °C and -45.4 kcal/mol.
Consider GCGCTCGAAAGAGAACGC ((((((....)))..))), for which the Tm in data set [1] is 50.4 °C. For the same sequence, in data set [2], the folding enthalpy is -30.8 kcal/mol.
Regarding GCGCTCGAAAGAGCACGC ((((((....)))..))), the Tm in data set [1] was 60 °C. For the same sequence, the folding enthalpy in data set [2] was -16.7 kcal/mol.
The matching figures for GCGCTCGAAAGAGTCGC ((((((....))).))): 57.7 °C and -30.6 kcal/mol.
For GCGCTGCGAAAGCAAGGC ((..(((....)))..)) the same measures were 46.7 °C and -16 kcal/mol.
Regarding GCGCTGCGAAAGCACGGC ((..(((....)))..)), the Tm in data set [1] stood at 51.5 °C. Moreover, in data set [2], the folding enthalpy is -15.1 kcal/mol.
The matching figures for GCGCTGGGAAACTGGCGC ((((..(....)..)))): 57.3 °C and -49.8 kcal/mol.
For GCGCTTCGAAAGAACCGC (((.(((....))).))) the same measures were 46.4 °C and -31.7 kcal/mol.
For GCGCTTGGAAACAAACGC (((.(((....))).))) the same measures were 48 °C and -34.1 kcal/mol.
Turning to GCGGAAACCGC ((((...)))), the Tm in data set [1] worked out at 52.9 °C. For the same sequence, the folding enthalpy in data set [2] was -23 kcal/mol.
The matching figures for GCGGAAACGAAAGTTCGC (((..(((....)))))): 48.8 °C and -27.5 kcal/mol.
The matching figures for GCGGAAGCGAAAGCTCGC (((..(((....)))))): 52.1 °C and -31.5 kcal/mol.
For GCGGAAGGCCGC ((((....)))) the same measures were 53.1 °C and -21.7 kcal/mol.
In the case of GCGGAATTCCGC ((((....)))), in data set [1], the Tm worked out at 56.3 °C. Besides, in data set [2], the folding enthalpy was -36.5 kcal/mol.
For GCGGACAACCGC ((((....)))) the same measures were 53.1 °C and -19.5 kcal/mol.
The matching figures for GCGGACACCCGC ((((....)))): 53.5 °C and -20.9 kcal/mol.
For GCGGACAGCCGC ((((....)))) the same measures were 53.8 °C and -17.4 kcal/mol.
Consider GCGGACCCCGC ((((...)))), for which, in data set [1], the Tm is 54.4 °C. In data set [2], the folding enthalpy is -20.9 kcal/mol.
For GCGGACCGCCGC ((((....)))) the same measures were 55.8 °C and -19.1 kcal/mol.
The matching figures for GCGGACCTCCGC ((((....)))): 55.9 °C and -27.4 kcal/mol.
The matching figures for GCGGACGAAAGTCCCCGC ((((((....)))..))): 45.8 °C and -12.7 kcal/mol.
As for GCGGACGAAAGTCGGCGC ((((((....)))..))), the Tm in data set [1] amounted to 68 °C. Also, in data set [2], the folding enthalpy was -26.7 kcal/mol.
Take GCGGACGAAAGTCGTCGC ((((((....)))..))): the Tm in data set [1] was 52.6 °C. Further, the folding enthalpy in data set [2] is -22.8 kcal/mol.
Take GCGGACGAAAGTCTACGC ((((((....)))..))): the Tm in data set [1] amounted to 52.2 °C. The folding enthalpy in data set [2] is -28.8 kcal/mol.
The matching figures for GCGGACGGAAACACCCGC ((((..(....)..)))): 41.9 °C and -26.9 kcal/mol.
In the case of GCGGACGGAAACGCCCGC ((((.((....)).)))), the Tm in data set [1] stood at 67.8 °C. In data set [2], the folding enthalpy is -36.7 kcal/mol.
With GCGGACGGAAACGTCCAC (.(((((....))))).), the Tm in data set [1] is 51.1 °C. In addition, in data set [2], the folding enthalpy was -12.2 kcal/mol.
Take GCGGACGTCCGC ((((....)))): the Tm in data set [1] worked out at 60.8 °C. Further, the folding enthalpy in data set [2] is -53.7 kcal/mol.
As to GCGGACTTCCGC ((((....)))), in data set [1], the Tm worked out at 57.4 °C. For the same sequence, the folding enthalpy in data set [2] was -23.2 kcal/mol.
Turning to GCGGAGCCCCGC ((((....)))), the Tm in data set [1] is 55.8 °C. The folding enthalpy in data set [2] was -10.7 kcal/mol.
The matching figures for GCGGAGCCCGC ((((...)))): 49.4 °C and -11.3 kcal/mol.
The matching figures for GCGGAGCGAAAGCAGCGC (((..((....))..))): 58 °C and -17.1 kcal/mol.
For GCGGAGCGAAAGCCCTGC ((.(.((....)).).)) the same measures were 43.7 °C and -10.6 kcal/mol.
With GCGGAGCGAAAGCTAGGC ((..(((....)))..)), the Tm in data set [1] worked out at 41.9 °C. Further, the folding enthalpy in data set [2] is -9.5 kcal/mol.
In the case of GCGGAGCGAAAGCTTAGC ((..(((....)))..)), in data set [1], the Tm amounted to 52.3 °C. Further, the folding enthalpy in data set [2] is -14.1 kcal/mol.
